Assay results from ChEMBL document CHEMBL3997808 (J Med Chem, 2017).
Converted amounts (≈) assume the structure as drawn.

Legend:
[1] = target: T1, Receptor-interacting serine/threonine-protein kinase 1 (Homo sapiens, UniProt Q13546); experiment: Inhibition of human RIP1 (1 to 375 residues) expressed in baculovirus infected insect cells preincubated for 1 hr followed by ATP addition measured after 5 hrs by ADP-Glo luminescence assay
T1 sequence (Q13546 whole entry): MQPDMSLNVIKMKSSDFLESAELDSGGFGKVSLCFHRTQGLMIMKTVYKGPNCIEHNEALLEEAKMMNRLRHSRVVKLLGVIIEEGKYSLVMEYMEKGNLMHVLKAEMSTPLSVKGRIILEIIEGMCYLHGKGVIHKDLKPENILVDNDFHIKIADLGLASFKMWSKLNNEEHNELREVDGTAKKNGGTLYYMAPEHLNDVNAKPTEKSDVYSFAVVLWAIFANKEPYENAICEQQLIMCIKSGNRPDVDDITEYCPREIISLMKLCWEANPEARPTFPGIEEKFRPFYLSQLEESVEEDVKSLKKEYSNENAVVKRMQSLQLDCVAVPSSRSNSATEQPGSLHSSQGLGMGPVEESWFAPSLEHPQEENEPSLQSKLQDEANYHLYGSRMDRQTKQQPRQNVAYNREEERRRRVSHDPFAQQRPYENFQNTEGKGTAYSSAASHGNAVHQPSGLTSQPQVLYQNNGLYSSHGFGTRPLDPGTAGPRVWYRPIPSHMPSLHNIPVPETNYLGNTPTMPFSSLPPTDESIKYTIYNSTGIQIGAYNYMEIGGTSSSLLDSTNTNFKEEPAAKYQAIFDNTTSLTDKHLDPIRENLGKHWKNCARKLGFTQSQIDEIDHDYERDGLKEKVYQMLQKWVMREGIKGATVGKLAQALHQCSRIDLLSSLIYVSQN

[2] = Lipophilicity, log D of the compound at pH 7.4 by RP-HPLC method; assay type: physicochemical; conditions: buffer
Outline: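 Chromatographic hydrophobicity index (CHI) log D at pH 7.4, calculated from the retention time in a fast-gradient reverse-phase HPLC run.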

[3] = (§1) AUC (0 to infinity) in rat at 2 mg/kg, po; assay type: ADME, organism-based; design: dose 2 mg/kg, route oral, time infinity; conditions: in vivo
[4] = Drug level in rat hepatocytes treated with GSK2982772 at 10 uM measured up to 4 hrs; assay type: ADME, cell-based, Hepatocyte
Outline: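 Compound at 10 μM was incubated with hepatocyte suspensions at 1 million cells/mL. Incubation ran at 37°C under 5% CO2:95% O2 for up to 4 h.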

[5] = target: T1, Receptor-interacting serine/threonine-protein kinase 1; experiment: Displacement of (14-(2-{[3-({2-{[4-(cyanomethyl)phenyl]amino}-6-[(5-cyclopropyl-1H-pyrazol-3-yl)-amino]-4-pyrimidinyl}amino)propyl]amino}-2-oxoethyl)-16,16,18,18-tetramethyl-6,7,7a,8a,9,10,16,18-octahydrobenzo[2'',3'']indolizino-[8'',7'':5',6']pyrano[3',2':3,4]pyrido[1,2-a]indol-5-ium-2-sulfonate from human RIP1 (1 to 375 residues) expressed in baculovirus infected insect cells measured for 50 min
Rattus norvegicus [6] = experiment: as §1; assay type: ADME, organism-based; design: dose 2 mg/kg, route oral, time infinity; conditions: in vivo, BLD = below limit of detection
[7] = Solubility of the compound in FaSSIF; assay type: physicochemical
[8] = Clearance in rat at 2 mg/kg, po; assay type: ADME, organism-based; conditions: in vivo
Rattus norvegicus [9] = experiment: Volume of distribution in rat at 2 mg/kg, po; assay type: ADME, organism-based; conditions: in vivo

Row | Compound | IC50 [1] [nM] | chromatographic logD [2] | AUC(0-inf) [3] [ng·h/mL] | IC50 [5] [nM] | other results
1 | O=C(O)c1n[nH]c(Cc2ccccc2)n1 | – | – | – | – | Drug metabolism [4]: Metabolite_Detected
2 | COC(=O)Nc1ccc2c(c1)N(C)C(=O)[C@@H](NC(=O)c1cc(Cc3ccccc3)on1)CO2 | 0.32 | – | 1100 | – | –
3 | O=C(N[C@H]1CO[C@@H]2CCCC[C@H]2NC1=O)c1cc(Cc2ccccc2)on1 | – | – | – | > 10000 | –
4 | Cc1cc(C(=O)N[C@H]2COc3ccccc3N(C)C2=O)no1 | – | – | – | 12600 | –
5 | CN1C(=O)[C@@H](NC(=O)c2cc(CN3CCCCC3)on2)COc2ccccc21 | – | – | – | > 10000 | –
6 | O=C(N[C@H]1COCCNC1=O)c1cc(Cc2ccccc2)on1 | – | – | – | > 10000 | –
7 | CN1C(=O)[C@@H](NC(=O)c2nnc(Cc3ccccc3)o2)COc2ccccc21 | 0.79 | 4.9 | 130 | – | –
8 | CN1C(=O)[C@@H](NC(=O)c2cc(Cc3ccccc3)ccn2)COc2ccccc21 | 2 | 6.4 | – | – | –
9 | CN1C(=O)[C@@H](NC(=O)c2cc(CC3CCCCC3)on2)COc2ccccc21 | – | – | – | 251 | –
10 | CN1C(=O)[C@@H](NC(=O)c2cn(Cc3ccccc3)nn2)COc2ccccc21 | 1 | 4.6 | 1300 | – | –
11 | CN1C(=O)[C@@H](NC(=O)c2cc(Cc3ccccc3)on2)COc2ccc(NS(C)(=O)=O)cc21 | 0.63 | – | – | – | –
12 | CN1C(=O)[C@@H](NC(=O)c2ncn(Cc3ccccc3)n2)COc2ccccc21 | 0.63 | 4.2 | 280 | – | –
13 | CN1C(=O)[C@@H](NC(=O)c2cc(Cc3ccccc3)on2)COc2ccc(-c3n[nH]c(=O)o3)cc21 | 0.5 | 4.4 | 2100 | – | solubility [7]: 8 µg/mL (≈ 17.3 µM)
14 | CN1C(=O)[C@@H](NC(=O)c2n[nH]c(C(O)c3ccccc3)n2)COc2ccccc21 (some centres not stated) | – | – | – | – | Drug metabolism [4]: Metabolite_Detected
15 | CCCCCc1cc(C(=O)N[C@H]2COc3ccccc3N(C)C2=O)no1 | – | – | – | 100 | –
16 | CN1C(=O)[C@@H](N)COc2ccccc21 | – | – | – | – | Drug metabolism [4]: Metabolite_Detected
17 | CN1C(=O)[C@@H](NC(=O)c2nnn(Cc3ccccc3)n2)COc2ccccc21 | 0.079 | 5 | 240 | – | –
18 | CN1C(=O)[C@@H](NC(=O)c2cn(Cc3ccccc3)cn2)COc2ccccc21 | 0.4 | 4.2 | 660 | – | –
19 | CC(C)Cc1cc(C(=O)N[C@H]2COc3ccccc3N(C)C2=O)no1 | – | – | – | 1600 | –
20 | CN1C(=O)[C@@H](NC(=O)c2cc(Cc3ccccc3)on2)COc2ccccc21 | – | 5.9 | 380 | – | CL/F [8]: 69 mL/min/kg; solubility [7]: 30 µg/mL (≈ 79.5 µM); Vd (Rattus norvegicus [9]): 8.5 L/kg
21 | CN1C(=O)[C@@H](NC(=O)c2cc(Cc3ccccc3)on2)COc2ccc(-c3cc[nH]n3)cc21 | 1 | – | 600 | – | –
22 | CN1C(=O)[C@@H](NC(=O)c2cnn(Cc3ccccc3)c2)COc2ccccc21 | – | 4 | 2900 | 63 | –
23 | CN1C(=O)[C@@H](NC(=O)c2cccc(Cc3ccccc3)c2)COc2ccccc21 | – | 6.3 | – | 251 | –
24 | O=C(N[C@H]1COc2ccccc2NC1=O)c1n[nH]c(Cc2ccccc2)n1 | – | – | – | – | Drug metabolism [4]: Metabolite_Detected
25 | CN1C(=O)[C@@H](NC(=O)c2ncc(Cc3ccccc3)s2)COc2ccccc21 | – | 6.5 | – | – | –

Second part, led by results:

Row | IC50 [1] [nM] | chromatographic logD [2] | AUC(0-inf) [3] [ng·h/mL] | IC50 [5] [nM] | Compound | other results
26 | 0.4 | 5.4 | 170 | – | CN1C(=O)[C@@H](NC(=O)c2cc(Cc3ccccc3)n(C)n2)COc2ccccc21 | –
27 | – | – | – | 3160 | CCN1C(=O)[C@@H](NC(=O)c2cc(Cc3ccccc3)on2)COc2ccccc21 | –
28 | – | 5.4 | – | 794 | CN1C(=O)[C@@H](NC(=O)c2coc(Cc3ccccc3)n2)COc2ccccc21 | –
29 | – | – | – | > 10000 | O=C(N[C@@H]1CNc2ccccc2OC1)c1cc(Cc2ccccc2)on1 | –
30 | – | – | 380 | 200 | O=C(N[C@H]1CCOc2ccccc2NC1=O)c1cc(Cc2ccccc2)on1 | –
31 | 0.5 | 5.4 | 33 | – | CN1C(=O)[C@@H](NC(=O)c2noc(Cc3ccccc3)n2)COc2ccccc21 | –
32 | – | 6.2 | – | – | CN1C(=O)[C@@H](NC(=O)c2cc(Cc3ccccc3)on2)CSc2ccccc21 | AUC (Rattus norvegicus [6]): Bld
33 | 5 | 6 | 82 | – | CN1C[C@H](NC(=O)c2cc(Cc3ccccc3)on2)C(=O)N(C)c2ccccc21 | –
34 | 0.32 | – | 450 | – | CC(=O)Nc1ccc2c(c1)N(C)C(=O)[C@@H](NC(=O)c1cc(Cc3ccccc3)on1)CO2 | –
35 | 0.05 | 5.6 | 55 | – | CN1C(=O)[C@@H](NC(=O)c2ncc(Cc3ccccc3)o2)COc2ccccc21 | –
36 | – | – | – | > 10000 | C[C@]1(NC(=O)c2cc(Cc3ccccc3)on2)COc2ccccc2NC1=O | –
37 | – | 6 | 7 | – | CN1C(=O)[C@@H](NC(=O)c2cc(Cc3ccccc3)on2)CCc2ccccc21 | –
38 | – | – | – | > 10000 | O=C(N[C@H]1COc2ccccc2N(C2CC2)C1=O)c1cc(Cc2ccccc2)on1 | –
39 | – | – | – | > 10000 | O=C(NC1Cc2ccccc2NC1=O)c1cc(Cc2ccccc2)on1 (configuration not stated) | –
40 | – | 5 | 800 | – | CN1C(=O)[C@@H](NC(=O)c2cc(Cc3ccccc3)on2)CNc2ccccc21 | solubility [7]: 97 µg/mL (≈ 258 µM)
41 | – | – | 2200 | – | O=C(N[C@H]1COc2ccccc2NC1=O)c1cc(Cc2ccccc2)on1 | –
42 | – | – | – | > 10000 | CN(C(=O)c1cc(Cc2ccccc2)on1)[C@H]1COc2ccccc2NC1=O | –
43 | – | 3.8 | – | 1260 | CN1C(=O)[C@@H](NC(=O)c2c[nH]c(Cc3ccccc3)n2)COc2ccccc21 | –
